Measurements reported in ChEMBL document CHEMBL4138133, “2,3-Dihydro-3β-methoxy Withaferin-A Protects Normal Cells against Stress: Molecular Evidence of Its Potent Cytoprotective Activity” (J Nat Prod, 2017).
Calls of active or inactive are those of the source. The rule behind the calls is not given here.

How the values were obtained:
[1] = test system: TIG-3; test: Induction of oxidative stress in human TIG3 cells assessed as increase in CARF expression level at 0.6 uM by immunoblot analysis; type: cell-based; settings: tig-3, 0.6 µM
Outline: (§1)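 TIG-3 cells treated with compound, lysed in NP40 buffer (centrifuged 20 min, 4 °C); 10−20 μg protein immunoblotted for indicated proteins; band quantitation from three independent experiments, Student's t or Mann−Whitney test.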

[2] = test system: TIG-3; test: Cytoprotective activity against H2O2-induced oxidative stress in human TIG3 cells assessed as increase in cell survival at 3 uM pretreated with H2O2 for 2 hrs followed by compound addition measured after 2 days by crystal violet staining based assay; type: functional
[3] = test system: TIG-3; test: Decrease in keap1 expression level in human TIG3 cells at 0.3 to 3 uM by immunoblot analysis; type: ADME, cell-based; settings: tig-3, 3 µM; outline: as §1
[4] = test system: TIG-3; test: Cytotoxicity against human TIG3 cells assessed as cell death at 1 uM after 48 hrs relative to control; type: cell-based; settings: tig-3, 48 h
Outline: (§2)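 Normal human fibroblasts (TIG-3, WI38) exposed to serially increasing compound concentrations (0.15 to 50 μM) for 48 or 72 h. Viability scored against untreated control. Triplicate experiments.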

[5] = species: Homo sapiens; test: Induction of AKT/p38/p44 MAPK-mediated survivin expression level in H2O2 treated human TIG3 cells at 0.3 uM pretreated with H2O2 for 2 hrs followed by compound addition by immunoblot analysis
Outline: (§3)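 TIG-3 cells stressed with H2O2 (500 μM, 2 h), then recovered in medium containing 0.3 or 0.6 μM compound. Lysed in NP40 buffer; 10−20 μg protein immunoblotted for pAkt Ser473, p-p38 Thr180/Tyr182, p-p44/42 Thr202/Tyr204, β-catenin, survivin, Bcl-2 or full-length PARP-1. Triplicate experiments.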

[6] = test system: TIG-3; test: Cytoprotective activity against H2O2-induced oxidative stress in human TIG3 cells assessed as increase in full length PARP level at 0.3 uM pretreated with H2O2 for 2 hrs followed by compound addition by immunoblot analysis; type: functional, cell-based; outline: as §3
[7] = test system: TIG-3; test: Cytoprotective activity against H2O2-induced oxidative stress in human TIG3 cells assessed as increase in Bcl2 level at 0.3 uM pretreated with H2O2 for 2 hrs followed by compound addition by immunoblot analysis; type: functional, cell-based; outline: as §3
[8] = test system: TIG-3; test: Cytotoxicity against human TIG3 cells assessed as cell death at 0.6 uM; type: cell-based; settings: tig-3, 0.6 µM
Outline: (§4)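 Phase-contrast microscopy of morphology of control and treated normal human TIG-3 fibroblasts.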

[9] = test system: TIG-3; test: Cytoprotective activity against UV irradiation-induced stress in human TIG3 cells assessed as decrease in p53 level irradiated with 50 mJ/cm2 of UV radiations followed by compound addition by immuno fluorescence staining based assay; type: functional, cell-based
[10] = test system: TIG-3; test: Induction of oxidative stress in human TIG3 cells assessed as increase in GADD45alpha mRNA levels by RT-PCR analysis; type: cell-based
Outline: (§5)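 Total RNA from treated TIG-3 cells; cDNA from 2 μg RNA; PCR 95 °C 10 min, 30 cycles (95 °C 45 s, 58 °C 1 min, 72 °C 45 s), 72 °C 10 min; products on 0.8% agarose, band densitometry; three independent experiments.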

[11] = test system: TIG-3; test: Induction of oxidative stress against human TIG3 cells assessed as increase in CARF mRNA levels by RT-PCR analysis; type: cell-based; outline: as §5
[12] = biological target: Mitogen-activated protein kinase 3 (Homo sapiens) (UniProt P27361); test: Induction of ERK1 phosphorylation at Thr202 residues in H2O2 treated human TIG3 cells at 0.3 uM pretreated with H2O2 for 2 hrs followed by compound addition by immunoblot analysis; outline: as §3
[13] = test system: TIG-3; test: Cytotoxicity against human TIG3 cells assessed as inhibition of colony formation at 0.1 to 0.3 uM by crystal violet staining based assay; type: cell-based; settings: tig-3, 0.3 µM
Outline: (§6)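 Cells seeded at 500 per well and grown about 2 weeks in compound-supplemented medium, with medium changed every fourth day. Colonies fixed, stained and counted. Triplicate; Student's t test.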

[14] = test system: TIG-3; test: Induction of oxidative stress in human TIG3 cells assessed as increase in p53 expression level at 0.6 uM by immunoblot analysis; type: cell-based; settings: tig-3, 0.6 µM; outline: as §1
[15] = test system: TIG-3; test: Cytotoxicity against human TIG3 cells assessed as induction of senescence at 64 population doubling at 0.1 uM; type: cell-based; settings: tig-3, 0.1 µM
[16] = test system: TIG-3; test: Cytotoxicity against human TIG3 cells assessed as induction of morphological changes at 0.3 to 1.5 uM after 48 hrs by phase contrast microscopy; type: cell-based; settings: tig-3, 48 h; outline: as §4
[17] = test system: TIG-3; test: Decrease in Nrf2 expression level in human TIG3 cells at 0.3 to 3 uM by immunoblot analysis; type: ADME, cell-based; settings: tig-3, 3 µM; outline: as §1
[18] = test system: WI-38; test: Cytotoxicity against human WI38 cells assessed as inhibition of colony formation at 0.1 to 0.3 uM by crystal violet staining based assay; type: cell-based; settings: wi-38, 0.3 µM; outline: as §6
[19] = test system: TIG-3; test: Cytoprotective activity against H2O2-induced oxidative stress in human TIG3 cells assessed as decrease in p53 level pretreated with H2O2 for 2 hrs followed by compound addition by immuno fluorescence staining based assay; type: functional, cell-based
[20] = test system: TIG-3; test: Cytoprotective activity against H2O2-induced oxidative stress in human TIG3 cells assessed as decrease in CARF level pretreated with H2O2 for 2 hrs followed by compound addition by immuno fluorescence staining based assay; type: functional, cell-based
[21] = test system: TIG-3; test: Cytotoxicity against human TIG3 cells assessed as decrease in ROS generation at 1.5 to 3 uM after 48 hrs; type: cell-based; settings: tig-3, 48 h
[22] = test system: TIG-3; test: Cytoprotective activity against UV irradiation-induced stress in human TIG3 cells assessed as decrease in CARF level irradiated with 50 mJ/cm2 of UV radiations followed by compound addition by immuno fluorescence staining based assay; type: functional, cell-based
[23] = test system: TIG-3; test: Induction of apoptosis in human TIG3 cells assessed as decrease in Bcl2 levels at 0.3 to 3 uM by immunoblot analysis; type: cell-based; settings: tig-3, 3 µM
Outline: (§7)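 TIG-3 cells treated with compound without added stress. Lysed in NP40 buffer; 10−20 μg protein immunoblotted for Bcl-2 and Bax. Band intensities quantified from three independent sets.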

[24] = biological target: MAP kinase p38 (Homo sapiens) (UniProt O15264+Q15759+Q16539+P53778); test: Induction of p38 MAPK phosphorylation at Thr180/Tyr182 residues in H2O2 treated human TIG3 cells at 0.3 uM pretreated with H2O2 for 2 hrs followed by compound addition by immunoblot analysis; outline: as §3
[25] = biological target: RAC-alpha serine/threonine-protein kinase (Homo sapiens) (UniProt P31749); test: Induction of AKT-mediated beta-catenin expression level in H2O2 treated human TIG3 cells at 0.3 uM pretreated with H2O2 for 2 hrs followed by compound addition by immunoblot analysis; outline: as §3
[26] = test system: TIG-3; test: Induction of apoptosis in human TIG3 cells assessed as increase in Bax levels at 0.3 to 3 uM by immunoblot analysis; type: cell-based; settings: tig-3, 3 µM; outline: as §7
[27] = test system: TIG-3; test: Effect on mortalin expression level in human TIG3 cells at 0.3 to 3 uM by immuno fluorescence analysis; type: ADME, cell-based; settings: tig-3, 3 µM
Outline: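 Methanol-fixed (chilled absolute methanol) TIG-3 fibroblasts treated with Wi-A or 3βmWi-A; immunofluorescence staining with antibodies, imaged by epifluorescence microscopy; signal quantitated from three independent experiments.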

[28] = test system: WI-38; test: Cytotoxicity against human WI38 cells assessed as cell death at 1 uM after 48 hrs relative to control; type: cell-based; settings: wi-38, 48 h; outline: as §2
[29] = biological target: RAC-alpha serine/threonine-protein kinase (Homo sapiens) (UniProt P31749); test: Induction of Akt phosphorylation at Ser473 residues in H2O2 treated human TIG3 cells at 0.3 uM pretreated with H2O2 for 2 hrs followed by compound addition by immunoblot analysis; outline: as §3
[30] = biological target: Mitogen-activated protein kinase 1 (Homo sapiens) (UniProt P28482); test: Induction of ERK2 phosphorylation at Tyr204 residues in H2O2 treated human TIG3 cells at 0.3 uM pretreated with H2O2 for 2 hrs followed by compound addition by immunoblot analysis; outline: as §3
Chain of Mitogen-activated protein kinase 1 (Homo sapiens) (P28482 whole entry): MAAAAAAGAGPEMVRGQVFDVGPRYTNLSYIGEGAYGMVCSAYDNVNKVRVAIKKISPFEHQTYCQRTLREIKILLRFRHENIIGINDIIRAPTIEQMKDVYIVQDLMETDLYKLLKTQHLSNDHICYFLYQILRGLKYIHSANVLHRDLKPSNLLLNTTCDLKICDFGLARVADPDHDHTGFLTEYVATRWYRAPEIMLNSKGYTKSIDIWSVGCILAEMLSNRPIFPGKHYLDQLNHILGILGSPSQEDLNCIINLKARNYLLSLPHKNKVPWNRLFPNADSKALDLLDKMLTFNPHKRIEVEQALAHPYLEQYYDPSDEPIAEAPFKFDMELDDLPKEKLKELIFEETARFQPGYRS

Chain of RAC-alpha serine/threonine-protein kinase (Homo sapiens) (P31749 whole entry): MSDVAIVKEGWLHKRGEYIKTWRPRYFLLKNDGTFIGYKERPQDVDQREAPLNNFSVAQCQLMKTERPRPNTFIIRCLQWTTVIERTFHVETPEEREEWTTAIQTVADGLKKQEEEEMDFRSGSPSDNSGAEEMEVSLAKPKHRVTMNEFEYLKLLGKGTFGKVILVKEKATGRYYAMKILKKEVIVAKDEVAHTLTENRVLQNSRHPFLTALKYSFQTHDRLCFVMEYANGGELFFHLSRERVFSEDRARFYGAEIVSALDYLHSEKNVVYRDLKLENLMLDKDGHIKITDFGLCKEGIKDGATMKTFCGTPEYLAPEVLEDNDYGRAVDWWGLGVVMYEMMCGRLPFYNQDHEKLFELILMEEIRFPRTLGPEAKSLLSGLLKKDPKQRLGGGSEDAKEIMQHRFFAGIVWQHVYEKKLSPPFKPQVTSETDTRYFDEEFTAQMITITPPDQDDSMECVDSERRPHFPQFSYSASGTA
Chain of Mitogen-activated protein kinase 3 (Homo sapiens) (P27361 whole entry): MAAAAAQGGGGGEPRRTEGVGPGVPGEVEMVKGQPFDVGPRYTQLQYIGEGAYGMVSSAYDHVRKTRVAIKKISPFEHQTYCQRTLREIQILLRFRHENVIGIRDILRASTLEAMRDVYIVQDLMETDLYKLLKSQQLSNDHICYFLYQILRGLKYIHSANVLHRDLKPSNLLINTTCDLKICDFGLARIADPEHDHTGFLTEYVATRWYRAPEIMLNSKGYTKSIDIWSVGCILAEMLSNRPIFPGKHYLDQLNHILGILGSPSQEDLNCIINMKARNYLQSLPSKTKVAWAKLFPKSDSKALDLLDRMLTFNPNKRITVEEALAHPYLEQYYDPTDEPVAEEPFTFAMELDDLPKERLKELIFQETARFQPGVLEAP

Activity [12]: Active
Activity [24]: Active
Activity [25]: Active
Activity [29]: Active
Activity [30]: Active
SMILES: CC1=C(CO)C(=O)O[C@@H]([C@@H](C)[C@H]2CC[C@H]3[C@@H]4C[C@H]5O[C@]56[C@@H](O)C=CC(=O)[C@]6(C)[C@H]4CC[C@]23C)C1 [WITHAFERIN A]
Activity [1]: Toxic
Activity [2]: inactive
Activity [3]: Toxic
Activity [4]: 90%
Activity [5]: Active
Activity [6]: inactive
Activity [7]: inactive
Activity [8]: Toxic
Activity [9]: inactive
Activity [10]: Toxic
Activity [11]: Toxic
Activity [13]: Toxic
Activity [14]: Toxic
Activity [15]: Toxic
Activity [16]: Toxic
Activity [17]: Toxic
Activity [18]: Toxic
Activity [19]: inactive
Activity [20]: inactive
Activity [21]: Toxic
Activity [22]: inactive
Activity [23]: Toxic
Activity [26]: Toxic
Activity [27]: Toxic
Activity [28]: 90%
